In test [1] the test system is PC-3. The experiment in a line: In vivo antitumor efficacy in human PC3 cells xenografted athymic nude mouse assessed as inhibition of tumor growth at 100 mg/kg, po for 21 days relative to vehicle treated control. It counts as functional, organism-based. On the set-up: dose 100 mg/kg. The essentials: (§1)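 Athymic nude mice given PC-3 cells sc (1 × 10⁶ per mouse); at about 50 mm³, randomized (n = 7) and dosed once daily for 21 days either ip at 50 mg/kg (vehicle saline/PEG400/DMSO/Tween 80, 65:20:10:5) or by oral gavage at 100 mg/kg (vehicle 0.5% methylcellulose/0.1% Tween 80 in water). Tumor volume measured weekly by calipers (width² × length × 0.52); phospho-proteins checked by Western blotting of tumor lysates.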
On the technique in general: A xenograft is tissue or cells of one species grown in another, often human tumour cells in immunodeficient mice.

The target in test [2] is T1, PH domain leucine-rich repeat-containing protein phosphatase 1 (Homo sapiens, UniProt O60346). The experiment in a line: Inhibition of PHLPP1-mediated reduction in phosphorylation of Akt at Ser473 in human PC3 cells after 24 hrs by Western blot analysis. It counts as cell-based. The note with it: PC-3. An outline of the steps: (§2)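 LNCaP or PC-3 cells treated at various concentrations for 24 h in serum-free medium. Lysed in SDS buffer (50 mM Tris pH 8, 10 mM EDTA, 1% SDS, protease inhibitors); equal protein run on SDS-PAGE and transferred to nitrocellulose. Primary antibodies 1:1000 overnight at 4 °C, HRP secondary 1:2000; detected by ECL.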
T1 sequence (O60346 whole entry, the tested form may be a part): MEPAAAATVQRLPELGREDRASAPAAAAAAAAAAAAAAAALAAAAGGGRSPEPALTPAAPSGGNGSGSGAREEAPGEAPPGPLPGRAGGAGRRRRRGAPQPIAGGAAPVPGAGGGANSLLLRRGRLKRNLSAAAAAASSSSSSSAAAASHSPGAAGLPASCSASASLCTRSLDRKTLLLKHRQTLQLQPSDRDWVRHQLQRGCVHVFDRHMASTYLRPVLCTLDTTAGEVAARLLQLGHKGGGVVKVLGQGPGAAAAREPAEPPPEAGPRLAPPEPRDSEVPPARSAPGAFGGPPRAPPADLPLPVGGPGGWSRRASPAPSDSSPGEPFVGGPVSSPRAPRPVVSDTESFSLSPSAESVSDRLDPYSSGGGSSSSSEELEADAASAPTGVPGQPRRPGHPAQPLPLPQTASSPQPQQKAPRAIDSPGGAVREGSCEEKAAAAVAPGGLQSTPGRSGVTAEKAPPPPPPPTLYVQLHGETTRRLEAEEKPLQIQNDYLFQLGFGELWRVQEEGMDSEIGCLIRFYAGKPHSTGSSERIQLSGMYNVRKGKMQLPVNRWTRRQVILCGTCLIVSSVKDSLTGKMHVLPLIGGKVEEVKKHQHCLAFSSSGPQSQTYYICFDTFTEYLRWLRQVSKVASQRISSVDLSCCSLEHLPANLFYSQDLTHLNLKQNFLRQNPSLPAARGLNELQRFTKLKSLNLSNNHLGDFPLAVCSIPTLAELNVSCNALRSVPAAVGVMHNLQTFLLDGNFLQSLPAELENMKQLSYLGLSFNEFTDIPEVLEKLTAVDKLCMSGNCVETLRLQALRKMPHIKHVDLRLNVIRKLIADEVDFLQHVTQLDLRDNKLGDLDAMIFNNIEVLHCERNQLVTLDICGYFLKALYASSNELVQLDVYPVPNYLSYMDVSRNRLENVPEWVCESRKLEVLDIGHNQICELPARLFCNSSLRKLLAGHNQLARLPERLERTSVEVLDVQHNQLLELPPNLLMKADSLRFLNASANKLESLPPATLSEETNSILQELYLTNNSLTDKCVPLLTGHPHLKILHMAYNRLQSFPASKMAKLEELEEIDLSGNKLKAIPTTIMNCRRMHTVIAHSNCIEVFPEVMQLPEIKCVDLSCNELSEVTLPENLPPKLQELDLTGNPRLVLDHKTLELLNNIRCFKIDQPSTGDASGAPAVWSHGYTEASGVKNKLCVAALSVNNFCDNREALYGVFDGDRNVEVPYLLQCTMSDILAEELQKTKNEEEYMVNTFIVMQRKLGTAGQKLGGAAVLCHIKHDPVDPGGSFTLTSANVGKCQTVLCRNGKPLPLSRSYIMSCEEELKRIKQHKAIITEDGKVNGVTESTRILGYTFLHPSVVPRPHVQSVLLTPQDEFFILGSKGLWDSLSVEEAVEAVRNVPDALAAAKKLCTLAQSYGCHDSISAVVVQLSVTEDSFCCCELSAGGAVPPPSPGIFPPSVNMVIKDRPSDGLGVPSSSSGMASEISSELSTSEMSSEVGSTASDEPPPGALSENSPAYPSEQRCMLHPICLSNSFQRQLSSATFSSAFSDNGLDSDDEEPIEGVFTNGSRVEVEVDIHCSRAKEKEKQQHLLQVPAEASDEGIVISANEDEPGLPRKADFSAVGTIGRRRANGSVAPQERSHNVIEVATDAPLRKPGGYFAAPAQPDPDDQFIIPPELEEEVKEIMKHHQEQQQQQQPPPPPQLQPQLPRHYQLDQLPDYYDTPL
Background: In western blotting, separated proteins are transferred to a membrane and probed.

For test [3], the target named is T1, PH domain leucine-rich repeat-containing protein phosphatase 1. As to the kind of experiment: Inhibition of PHLPP1-mediated reduction in phosphorylation of MDM2 in human PC3 cells after 24 hrs by Western blot analysis. The settings on record: PC-3. It counts as cell-based. An outline of the steps:
as §2

Test [4] relates to PC-3. As to the kind of experiment: In vivo antitumor efficacy in human PC3 cells xenografted athymic nude mouse assessed as decrease in phosphorylation of Akt at Ser473 in tumor at 100 mg/kg, po for 21 days relative to vehicle treated control. On the set-up: dose 100 mg/kg. The class given is functional, organism-based. An outline of the steps:
as §1

The target of test [5] is T1, PH domain leucine-rich repeat-containing protein phosphatase 1. The experiment in a line: Inhibition of PHLPP1-mediated reduction in phosphorylation of Akt at Ser473 in human LNCAP cells after 24 hrs by Western blot analysis. The class given is cell-based. The essentials: as §2
Test [6] shares this target. As to the kind of experiment: Inhibition of PHLPP1-mediated reduction in phosphorylation of Akt at Thr308 in human PC3 cells after 24 hrs by Western blot analysis. It counts as cell-based. The note with it: PC-3. An outline of the steps:
as §2

Test [7] shares this target. As to the kind of experiment: Inhibition of PHLPP1-mediated reduction in phosphorylation of MDM2 in human LNCAP cells after 24 hrs by Western blot analysis. It counts as cell-based. The essentials: as §2
In test [8] the test system is PC-3. As to the kind of experiment: In vivo antitumor efficacy in human PC3 cells xenografted athymic nude mouse assessed as decrease in phosphorylation of MDM2 in tumor at 100 mg/kg, po for 21 days relative to vehicle treated control. The class given is functional, organism-based. On the set-up: dose 100 mg/kg. An outline of the steps: as §1
Test [9] addresses T1, PH domain leucine-rich repeat-containing protein phosphatase 1. As to the kind of experiment: Inhibition of PHLPP1-mediated reduction in phosphorylation of Akt at Thr308 in human LNCAP cells after 24 hrs by Western blot analysis. The class given is cell-based. The essentials:
as §2

In test [10] the test system is PC-3. The experiment in a line: In vivo antitumor efficacy in human PC3 cells xenografted athymic nude mouse assessed as decrease in phosphorylation of Akt at Thr308 in tumor at 100 mg/kg, po for 21 days relative to vehicle treated control. The class given is functional, organism-based. On the set-up: dose 100 mg/kg. An outline of the steps: as §1
For test [11], the system named is LNCaP. As to the kind of experiment: Induction of Akt localization to human LNCAP cell membrane after 24 hrs by immunofluorescence staining analysis. The class given is functional, cell-based. An outline of the steps:
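LNCaP cells on poly-L-lysine-coated surfaces, treated in serum-free medium for 24 h. Fixed in 4% formaldehyde, permeabilized with 0.1% Triton X-100, blocked in 1% FBS, primary antibody (1:300) overnight, then Alexa Fluor secondary 2 h; DAPI nuclei; confocal imaging with cross-sectional fluorescence intensity analysis.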

Test [12] deals with PC-3. The experiment in a line: Antiproliferative activity against human PTEN-negative PC3 cells assessed as suppression of cell viability after 24 hrs by MTT assay in serum free medium. It counts as functional, cell-based. Background: Tetrazolium dyes change colour on reduction, which living cells bring about.
Test [13] relates to PC-3. The experiment in a line: In vivo antitumor efficacy in human PC3 cells xenografted athymic nude mouse assessed as decrease in phosphorylation of Akt at Thr308 in tumor at 50 mg/kg, ip for 21 days relative to vehicle treated control. The class given is functional, organism-based. Also on record: dose 50 mg/kg. The essentials:
as §1

Structures are written as SMILES. Active and inactive are the calls of the source. No cut-off for these calls is given here.

Turning to `Cc1c(S(N)(=O)=O)cc2c(c1C)OC(C)(CCCC(C)C)CC2` (stereo not drawn), the outcome in test [1], in test [4], in test [8] and in [12] was Active. The inhibition entry in test [2], in test [3], in test [5] and in test [7] was “Dose-dependent effect” in each case. For the same molecule, the inhibition result in test [6], in test [9], in test [10] and in [13] was “inactive” each time. Moreover, in test [11], the Activity entry was “Dose-dependent effect”.

Source of the values: ChEMBL document CHEMBL3414473.
